Calls of active or inactive are those of the source. No cut-off for these calls is given here.
Experiments:
[1] = test system: Pyricularia oryzae; assay: Antifungal activity against Magnaporthe grisea 70-15 after 18 hrs by conidia germination assay; format: functional, organism-based
Summary of the method: (§1)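 M. grisea strain 70-15 conidia suspended in water at 5 × 10⁴/mL and exposed to compound. After 18 h, germination was scored microscopically against an inhibitor-free control. Conidia counted as affected were those that had not germinated or whose germ tubes were under 30% of control length.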

[2] = test system: Paecilomyces variotii; assay: Antifungal activity against Paecilomyces variotii DSM 1961 at 50 ug/mL by disk diffusion assay; format: functional, organism-based
[3] = test system: HeLa; assay: Cytotoxic activity against human HeLa S3 cells up to 50 ug/mL; format: functional, cell-based
Summary of the method: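 HeLa S3 human cervix carcinoma cells were grown in DMEM with penicillin G (65 µg/mL) and streptomycin sulfate (100 µg/mL). Cells at 10⁵/mL were exposed to compound in microtiter wells at 37 °C in humidified 5% CO2. Viable cells were counted by microscopy at 24 and 48 h.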

[4] = test system: Rhizomucor miehei; assay: Antifungal activity against Rhizomucor miehei Tu 284 at 50 ug/mL by disk diffusion assay; format: functional, organism-based
[5] = test system: Pyricularia oryzae; assay: Antifungal activity against Magnaporthe grisea 70-15 at 20 ug/mL after 18 hrs by conidia germination assay; format: functional, organism-based; summary of the method: as §1
[6] = test system: Eremothecium coryli; assay: Antifungal activity against Nematospora coylii ATTC 10647 at 50 ug/mL by disk diffusion assay; format: functional, organism-based
[7] = test system: Penicillium chrysogenum; assay: Antifungal activity against Penicillium chrysogenum DSM 848 at 50 ug/mL by disk diffusion assay; format: functional, organism-based
[8] = test system: Pyricularia oryzae; assay: Antifungal activity against Magnaporthe grisea 70-15 at 25 ug/mL after 18 hrs by conidia germination assay; format: functional; settings: 70-15, 18 h; summary of the method: as §1

COCc1cc(O)c2c(c1O)[C@@]1(C)CC[C@H]3C(C)(C)CCC[C@]3(C)[C@H]1C2
Activity [1]: Active

CC(O)(CC(=O)O)CC(=O)OCC1=C[C@@]2(O)[C@H](C[C@@H]3[C@@]4(C)CCCC(C)(C)[C@@H]4CC[C@@]32C)C(=O)C1=O (some centres undefined)
Activity [1]: Active

Cc1ccc2c(c1O)[C@@]1(C)CC[C@H]3C(C)(C)[C@@H](O)CC[C@]3(C)[C@H]1C2
Activity [2]: inactive
Activity [3]: inactive
Activity [4]: inactive
Activity [5]: Active
Activity [6]: inactive
Activity [7]: inactive

Cc1ccc2c(c1O)[C@@]1(C)CC[C@@H]3[C@](C)(CCC[C@]3(C)O)[C@H]1C2 [DASYSCYPHIN E]
inhibition at 25 µg/mL [8]: 100%

Source: ChEMBL document CHEMBL1156662, “Tetracyclic terpenoids from Dasyscyphus niveus, dasyscyphins D and E” (2008)
